According to ChEMBL document CHEMBL1158758, “Cassane- and norcassane-type diterpenes from Caesalpinia crista of Indonesia and their antimalarial activity against the growth of Plasmodium falciparum” (J Nat Prod, 2005):

Test system: Plasmodium falciparum
Test: Antimalarial activity against Plasmodium falciparum FCR3/A2
Type: functional, organism-based
Conditions: FCR-3
How it was run: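 P. falciparum FCR-3/A2 clone cultured in vitro in 24-well plates across a wide concentration range of each compound. Compounds held as 10^-2 M DMSO stocks at -20 °C (stock, not final). Daily blood smears tracked parasite growth. IC50 (50% growth inhibition vs untreated control) came from linear regression of concentration–response data.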

SMILES	IC50
CC(=O)O[C@H]1[C@@H](OC(C)=O)C(C)(C)[C@]2(O)CCc3c(cc4occc4c3C)[C@@]2(C)[C@H]1OC(C)=O	6500 nM
C=C1c2ccoc2C[C@H]2[C@H]1CC[C@@]1(O)C(C)(C)[C@H](OC(C)=O)[C@H](OC(C)=O)[C@H](OC(C)=O)[C@]21C	200 nM
CC(=O)O[C@H]1CCC(C)(C)[C@]2(O)C[C@H](O)[C@H]3C(=O)c4ccoc4C[C@@H]3[C@@]12C [NORCAESALPININ E]	90 nM
CC(=O)O[C@H]1C[C@@H](OC(C)=O)C(C)(C)[C@]2(O)CC[C@H]3C(=O)c4ccoc4C[C@@H]3[C@@]12C [NORCAESALPININ B]	260 nM
CC(=O)O[C@H]1CCC(C)(C)[C@]2(O)C[C@@H]3OC(=O)[C@@H]4c5ccoc5C[C@@H]([C@@H]34)[C@@]12C [CAESALMIN B]	800 nM
CC(=O)O[C@H]1CC(C)(C)[C@]2(O)CC[C@H]3C(=O)c4ccoc4C[C@@H]3[C@@]2(C)[C@H]1OC(C)=O [NORCAESALPININ A]	800 nM
COC(=O)[C@@H]1c2ccoc2C[C@H]2[C@H]1[C@@H](OC(C)=O)C[C@@]1(O)C(C)(C)CC[C@H](OC(C)=O)[C@]21C [ACETOXYBONDUCELLPIN C]	600 nM
COC(=O)[C@@H]1c2ccoc2C[C@H]2[C@H]1C[C@H](OC(C)=O)[C@@]1(O)C(C)(C)CCC(=O)[C@]21C [CAESALPININ F]	650 nM
C=C1c2ccoc2C[C@H]2[C@H]1CC[C@@]1(O)C(C)(C)[C@H](OC(C)=O)C[C@H](OC(C)=O)[C@]21C [CAESALPININ C]	760 nM
COC(=O)[C@@H]1c2ccoc2C[C@H]2[C@H]1C[C@H](OC(C)=O)[C@@]1(O)C(C)(C)CC[C@H](OC(C)=O)[C@]21C [CAESALPININ E]	6500 nM
CC(=O)O[C@H]1CC(C)(C)[C@]2(O)CCc3c(cc(O)c(C=O)c3C)[C@@]2(C)[C@H]1OC(C)=O [NORCAESALPININ C]	5000 nM
CC(=O)O[C@H]1[C@@H](OC(C)=O)C(C)(C)[C@]2(O)CC[C@H]3C(=O)c4ccoc4C[C@@H]3[C@@]2(C)[C@H]1OC(C)=O [3-O-ACETYLNORCAESALPININ A]	2000 nM
CC(=O)O[C@H]1C[C@@H](OC(C)=O)C(C)(C)[C@]2(O)CCc3c(cc4occc4c3C)[C@@]12C [CAESALDEKARINE]	4000 nM
CC(=O)O[C@H]1CCC(C)(C)[C@]2(O)[C@@H](OC(C)=O)[C@@H]3OC(=O)[C@@H]4c5ccoc5C[C@@H]([C@@H]34)[C@@]12C [CAESALPININ D]	800 nM
CC(=O)O[C@H]1CC(C)(C)[C@]2(O)CCc3c(cc4occc4c3C)[C@@]2(C)[C@H]1OC(C)=O	98 nM
CC1(C)CC[C@H](O)[C@]2(C)[C@H]3Cc4occc4[C@H]4C(=O)O[C@@H](C[C@@]12O)[C@@H]43 [CAESALMIN G]	> 10000 nM
